For 13 compounds, Ki, Imax and Ratio Ki results are on record in ChEMBL document CHEMBL4371071, “Muscarinic agonist, (±)-quinuclidin-3-yl-(4-fluorophenethyl)(phenyl)carbamate: High affinity, but low subtype selectivity for human M1 - M5 muscarinic acetylcholine receptors” (Bioorg Med Chem Lett, 2019).

What is called Ki is a dissociation constant, usually derived from enzyme kinetics or from competition with a known ligand.

The target in assay [1] is T1, Muscarinic acetylcholine receptor M1 (Homo sapiens, UniProt P11229).
T1 sequence (P11229 whole entry): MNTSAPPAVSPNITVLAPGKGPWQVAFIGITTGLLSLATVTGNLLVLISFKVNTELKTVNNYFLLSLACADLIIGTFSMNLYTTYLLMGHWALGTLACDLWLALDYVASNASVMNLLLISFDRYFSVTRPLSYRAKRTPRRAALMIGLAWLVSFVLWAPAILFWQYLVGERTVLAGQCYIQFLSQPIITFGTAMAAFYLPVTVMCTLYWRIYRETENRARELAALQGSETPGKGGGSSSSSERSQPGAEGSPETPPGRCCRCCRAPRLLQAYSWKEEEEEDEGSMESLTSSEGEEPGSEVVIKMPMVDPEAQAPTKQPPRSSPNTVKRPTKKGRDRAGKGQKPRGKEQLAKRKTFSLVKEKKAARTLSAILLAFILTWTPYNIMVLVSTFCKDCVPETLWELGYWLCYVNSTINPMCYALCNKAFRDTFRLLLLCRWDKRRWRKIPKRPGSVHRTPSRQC
Briefly: Displacement of [3H]NMS from human M1 AChR expressed in CHO cell membranes after 1 to 2 hrs by liquid scintillation spectrometry method. Type of assay: cell-based. A general note: Loss of bound radioactivity is the signal in a displacement assay; it reports binding, not function.

Assay [2] concerns the target T2, Muscarinic acetylcholine receptor M3 (Homo sapiens, UniProt P20309). Kind of assay: Displacement of [3H]NMS from human M3 AChR expressed in CHO cell membranes after 1 to 2 hrs by liquid scintillation spectrometry method. Type of assay: cell-based.
Target sequence in this assay (P20309 whole entry): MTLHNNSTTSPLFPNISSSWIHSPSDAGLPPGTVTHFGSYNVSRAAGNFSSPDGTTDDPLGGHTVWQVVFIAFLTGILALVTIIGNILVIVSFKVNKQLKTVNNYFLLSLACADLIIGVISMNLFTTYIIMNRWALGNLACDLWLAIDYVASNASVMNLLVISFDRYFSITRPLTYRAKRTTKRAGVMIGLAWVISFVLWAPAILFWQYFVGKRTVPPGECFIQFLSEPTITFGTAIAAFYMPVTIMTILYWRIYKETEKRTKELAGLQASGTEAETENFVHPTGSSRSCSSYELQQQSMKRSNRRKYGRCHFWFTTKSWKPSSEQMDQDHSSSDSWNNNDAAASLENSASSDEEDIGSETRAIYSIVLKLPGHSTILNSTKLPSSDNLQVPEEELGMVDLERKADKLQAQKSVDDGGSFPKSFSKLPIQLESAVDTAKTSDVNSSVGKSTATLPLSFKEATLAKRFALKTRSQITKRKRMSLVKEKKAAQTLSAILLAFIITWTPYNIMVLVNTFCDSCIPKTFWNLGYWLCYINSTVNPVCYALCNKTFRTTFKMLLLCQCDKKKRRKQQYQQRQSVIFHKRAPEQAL
Assay [3] deals with T3, Muscarinic acetylcholine receptor M5 (Homo sapiens, UniProt P08912).
T3 sequence (P08912 whole entry): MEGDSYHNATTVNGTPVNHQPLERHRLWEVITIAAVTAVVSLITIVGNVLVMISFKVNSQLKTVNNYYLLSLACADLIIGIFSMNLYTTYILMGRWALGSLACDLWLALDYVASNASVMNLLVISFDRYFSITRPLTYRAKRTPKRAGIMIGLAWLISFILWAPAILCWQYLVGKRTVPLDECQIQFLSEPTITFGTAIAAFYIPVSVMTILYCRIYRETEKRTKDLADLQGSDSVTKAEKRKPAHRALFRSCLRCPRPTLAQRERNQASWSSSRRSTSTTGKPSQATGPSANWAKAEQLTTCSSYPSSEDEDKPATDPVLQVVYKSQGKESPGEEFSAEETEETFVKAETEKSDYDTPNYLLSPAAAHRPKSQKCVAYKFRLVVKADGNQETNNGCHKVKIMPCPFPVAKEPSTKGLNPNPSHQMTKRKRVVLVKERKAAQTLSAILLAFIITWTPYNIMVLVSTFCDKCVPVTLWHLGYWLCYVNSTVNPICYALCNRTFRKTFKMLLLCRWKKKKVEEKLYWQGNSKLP
Briefly: Displacement of [3H]NMS from human M5 AChR expressed in CHO cell membranes after 1 to 2 hrs by liquid scintillation spectrometry method. In a few lines: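 CHO membranes expressing human M5 (10 µg protein/well) with 0.3 nM [3H]NMS and analog (1 nM–100 µM) in 50 mM Tris-HCl pH 7.4, 2 h at 25 °C. Filtered on GF/B, counted by scintillation. IC50 converted to Ki; three independent experiments in duplicate.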

The target in assay [4] is T4, Muscarinic acetylcholine receptor M5 (Homo sapiens) (UniProt P08912).
T4 sequence (whole entry): T3 sequence (P08912 whole entry)
Briefly: Displacement of [3H]NMS from human M5 AChR expressed in CHO cell membranes at 100 uM after 1 to 2 hrs by liquid scintillation spectrometry method relative to control. Put shortly:
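CHO membranes expressing human M5 (10 µg protein/well) with 0.3 nM [3H]NMS and analog (1 nM–100 µM) in 50 mM Tris-HCl pH 7.4, 2 h at 25 °C. […] Filtered on GF/B, counted by scintillation. IC50 converted to Ki; three independent experiments in duplicate.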

For a further assay, the species on record is Homo sapiens. Kind of assay: Selectivity ratio of Ki for displacement of [3H]NMS from human M1 AChR expressed in CHO cell membranes to Ki for displacement of [3H]NMS from human M5 AChR expressed in CHO cell membranes.
Assay [5] deals with T5, Muscarinic acetylcholine receptor M1 (Homo sapiens) (UniProt P11229).
T5 sequence (whole entry): T1 sequence (P11229 whole entry)
Conditions: CHO, at 100 µM.

In assay [6] the target is T2, Muscarinic acetylcholine receptor M3. Conditions: CHO, at 100 µM.
Target sequence in this assay (P20309 whole entry, looked up): as the sequence (P20309 whole entry) above

For `O=C(OCCc1ccccc1)N(c1ccccc1)C1CN2CCC1CC2` (stereo not given), the Ki in assay [1] is 790 nM; in assay [2], 300 nM; in assay [3], 260 nM. For the same compound, the Imax in assay [4] is 96.9%; in assay [5] it was 88.5%; in assay [6], 99.1%. For the same compound, in the assay listed under Homo sapiens, the Ratio Ki was 3.
With `COc1ccc(CCN(C(=O)OC2CCCN(C)C2)c2ccccc2)cc1OC` (stereo not given), the Ki turned out to be 4300 nM in assay [1], 4360 nM in assay [2] and 4490 nM in assay [3]. Moreover, the Imax in assay [4] is 89.2%; in assay [5], 94.3%; in assay [6], 85.6%. Also, in the assay filed under Homo sapiens, the Ratio Ki worked out at 1.
Consider `COc1ccc(CCN(C(=O)OC2CCCN(C)C2)c2ccccc2)cc1` (stereo not given), for which the results for the Ki in assay [1], in assay [2] and in assay [3] were 690 nM, 1320 nM and 1050 nM, respectively. Moreover, the Imax in assay [4] came out at 97.7%; in assay [5], 98.6%; in assay [6], 96.2%. Moreover, in the assay filed under Homo sapiens, the Ratio Ki was determined as 0.7.
With `COc1ccc(CCN(C(=O)OC2C[C@H]3CC[C@H](C2)N3C)c2ccccc2)cc1` (stereo not given in full), the Ki in assay [1] is 350 nM; in assay [2], 270 nM; in assay [3], 240 nM. The Imax amounted to 97.9% in assay [4], 99.7% in assay [5] and 98.9% in assay [6]. For the same compound, the Ratio Ki in the assay filed under Homo sapiens stood at 1.5.
For the compound `CN1CCC(OC(=O)N(CCc2ccc(F)cc2)c2ccccc2)CC1`, the figures for the Ki in assay [1], in assay [2] and in assay [3] were 70 nM, 140 nM and 60 nM, respectively. The Imax in assay [4], in assay [5] and in assay [6] was 100% in each case. Further, the Ratio Ki in the assay filed under Homo sapiens was found to be 1.2.
Take `COc1ccc(CCN(C(=O)OC2CCN(C)CC2)c2ccccc2)cc1`: the Ki turned out to be 280 nM in assay [1], 570 nM in assay [2] and 190 nM in assay [3]. For the same compound, the values for the Imax in assay [4], in assay [5] and in assay [6] were 99.7%, 99.8% and 99.7%, respectively. Further, the Ratio Ki in the assay listed under Homo sapiens is 1.5.
Regarding `COc1ccc(CCN(C(=O)OC2C[C@H]3CC[C@H](C2)N3C)c2ccccc2)cc1OC` (stereo not given in full), the Ki is 1870 nM in assay [1], 2800 nM in assay [2] and 1370 nM in assay [3]. The Imax was found to be 95.9% in assay [4], 95.3% in assay [5] and 88.8% in assay [6]. For the same compound, in the assay filed under Homo sapiens, the Ratio Ki was determined as 1.4.
`COc1ccc(COC(=O)N(c2ccccc2)C2CN3CCC2CC3)cc1OC` (stereo not given): the Ki in assay [1] turned out to be 770 nM; in assay [2], 1020 nM; in assay [3], 550 nM. For the same compound, the Imax was found to be 98.7% in assay [4], 96.8% in assay [5] and 95.4% in assay [6]. The Ratio Ki in the assay filed under Homo sapiens amounted to 1.4.
Regarding `COc1ccc(CCCOC(=O)N(c2ccccc2)C2CN3CCC2CC3)cc1F` (stereo not given), the Ki stood at 430 nM in assay [1], 250 nM in assay [2] and 260 nM in assay [3]. For the same compound, the Imax in assay [4] is 99.4%; in assay [5], 100%; in assay [6], 99.8%. Further, the Ratio Ki in the assay filed under Homo sapiens was 1.7.
For `O=C(OCCc1ccc2c(c1)OCO2)N(c1ccccc1)C1CN2CCC1CC2` (stereo not given), the Ki was 630 nM in assay [1], 290 nM in assay [2] and 240 nM in assay [3]. In addition, the values for the Imax in assay [4], in assay [5] and in assay [6] were 97.1%, 99.6% and 98%, respectively. In addition, the Ratio Ki in the assay listed under Homo sapiens was 2.6.
`O=C(OCCc1ccc(Cl)c(Cl)c1)N(c1ccccc1)C1CN2CCC1CC2` (stereo not given): the Ki came out at 370 nM in assay [1], 260 nM in assay [2] and 80 nM in assay [3]. The Imax in assay [4] stood at 98.8%; in assay [5] it was 99.9%; in assay [6] it was 99.8%. The Ratio Ki in the assay filed under Homo sapiens came to 4.5.
As to `COc1ccc(COC(=O)N(c2ccccc2)C2CN3CCC2CC3)cc1` (stereo not given), the Ki amounted to 710 nM in assay [1], 1150 nM in assay [2] and 470 nM in assay [3]. The figures for the Imax in assay [4], in assay [5] and in assay [6] were 97.1%, 97.9% and 95.7%, respectively. Besides, the Ratio Ki in the assay filed under Homo sapiens is 1.5.
`CN1[C@@H]2CC[C@H]1C[C@@H](OC(=O)C(CO)c1ccccc1)C2` (stereo not given in full) returned an Imax in assay [4] of 96.7%.
